PfG6PD inh: PfG6PD (Plasmodium falciparum) enzyme inhibition. PfGluPho enzyme, NADPH resazurin-diaphorase fluorescence. inhibition, % at 20 µM. 350,000 tested, 0.78% active. AID 504690;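 active = inhibition reaching at least a set limit at 20 µM in the primary screen, cut at about 59% in these data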;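 note: 0% = DMSO wells with substrate and 100% = DMSO wells lacking glucose-6-phosphate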
B2AR ag: human beta-2 adrenergic receptor agonism by FAP; P07550; Am2.2-beta2AR cells, FAP receptor internalization, flow cytometry; response, % (concentration not given with the values); 340,000 tested, 0.43% active; AID 504454;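 active = response above a set limit, near 3 SD of response in nonfluorescent compounds, cut at about 42% in these data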
Target sequence (P07550 whole entry, looked up): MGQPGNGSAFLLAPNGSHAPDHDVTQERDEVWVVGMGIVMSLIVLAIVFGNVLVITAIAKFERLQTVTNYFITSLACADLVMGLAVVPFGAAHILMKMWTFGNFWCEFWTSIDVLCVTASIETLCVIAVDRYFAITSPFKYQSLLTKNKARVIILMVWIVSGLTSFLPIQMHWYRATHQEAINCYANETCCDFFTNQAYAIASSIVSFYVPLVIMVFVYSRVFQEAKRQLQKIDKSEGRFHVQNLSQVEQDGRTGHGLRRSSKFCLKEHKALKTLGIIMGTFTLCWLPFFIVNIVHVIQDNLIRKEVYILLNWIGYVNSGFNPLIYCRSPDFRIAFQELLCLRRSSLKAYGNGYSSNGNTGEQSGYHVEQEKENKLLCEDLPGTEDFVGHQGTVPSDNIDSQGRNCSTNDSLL
MC4R antagonist: human MC4R antagonism in cAMP assay. AID 540295. P32245. 360,000 tested, 0.48% active. inhibition, % at 6.5 µM. MC4R-expressing cells, MTII-stimulated cAMP, LANCE TR-FRET;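 active = inhibition above its plate's cutoff, the mean of tested wells on that plate plus 3 SD, cut at about 29% in these data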;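 note: 0% = Melanotan II alone and 100% = Melanotan II plus saturating MCL0020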
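material = U2OS cells stably expressing human melanocortin 4 receptor (MC4R) | also added = Melanotan II challenge | dosing = single nominal compound dose of 6.5 µM | detection = TR-FRET with Eu-cAMP and labeled anti-cAMP, 671 nm | replication = singlicate | timing = compound 30 min, challenge 1 h, detection 1 h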
ABHD5 PLIN5 PPI: inhibitors of human ABHD5-perilipin-5 interaction; Q00G26+Q8WTS1; Split G. princeps luciferase complementation, luminescence, 4 h; 360,000 tested, 0.78% active; inhibition, % at 4 µM;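 active = inhibition above the mean inhibition across every tested compound plus 3 SD, cut at about 22% in these data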;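 note: 0% = DMSO only wells and the 100% control is not disclosed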
MC4R barr agon: human MC4R agonism via beta-arrestin; P32245; U2OS MC4R beta-arrestin complementation, luminescence; percent of melanotan II response, DMSO zero; activation, % at 8.9 µM; 360,000 tested, 0.98% active;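 active = activation above a per-plate cutoff, the mean activation of sample wells on that plate plus 3 SD, cut at about 8% in these data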
B2AR ag CP1: human beta-2 adrenergic receptor agonism, cherry pick | shares compounds with B2AR ag | 1,100 tested, 25% active | percent response (surface receptor), % at 10 µM | Am2.2-beta2AR cells, FAP surface receptor, flow cytometry; stronger effect = lower value | AID 540358;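 active = surface receptor percent response at or below 58%, roughly 3 SD from nonfluorescent compounds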
FAP fluor counter: flagged in Am2.2 fluorescence counterscreen for beta-2AR agonists. shares compounds with B2AR ag. calls only at 10 µM. AID 588765. 1,100 tested, under 10 active. Am2.2 cells, FAP fluorogen flow cytometry; stronger effect = lower value;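 active = percent response below a set limit in fluorescence channel 1 and below 50% in channel 8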
* marks the source's active call; other numbers are inactive results; i = inactive; / = no result given. Rows were chosen to be rich in hits. Some 3% of all compounds tested hit in one or more screens of this group.

SMILES	PfG6PD inh	B2AR ag	MC4R antagonist	ABHD5 PLIN5 PPI	MC4R barr agon	B2AR ag CP1	FAP fluor counter
COc1ccc(CNCCC(c2ccc(OC(C)C)cc2)c2ccccc2OC)cc1OC (centres undefined)	5	12	5	13	5	105	i
Cc1ccccc1N/N=C/c1c(C)nc2ccccn12	1	8	0	1	-1	/	/
O=C(COc1ccccc1F)N1c2ccccc2CCc2ccccc21	22	63*	-1	1	-1	15*	i
NS(=O)(=O)c1ccc(CNC(=O)c2ccncc2)cc1	2	-3	7	3	0	/	/
O=C(CSc1nc2sccc2c(=O)[nH]1)N1CCN(c2ccccc2)CC1	11	14	12	3	-3	/	/
O=S(=O)(c1ccccc1)C(Br)S(=O)(=O)c1ccccc1	-3	/	4	2	1	/	/
Cc1ccccc1OCc1nc(-c2ccc(NC(=O)c3ccc4c(c3)OCO4)cc2)no1	6	-5	1	-7	22*	106	i
CC(=O)Nc1ccc(S(=O)(=O)N(Cc2cccnc2)Cc2cc3ccccc3[nH]c2=O)cc1	0	74*	6	7	0	29*	i
CC(=O)Nc1ccc(S(=O)(=O)N2CCCCC2c2cccnc2)cc1 (centres undefined)	-3	-8	-5	-9	1	21*	i
CC(=O)c1cccc(NC(=O)COC(=O)c2ccc(S(C)(=O)=O)c([N+](=O)[O-])c2)c1	-1	68*	-17	13	-4	99	i
COc1ccc([C@H]2CC(=O)C=C(c3ccc(Oc4ccccc4)cc3)C2)cc1OC	0	-11	4	9	0	/	/
Cc1ccc(C(=O)Nc2ccc(S(=O)(=O)N3CCOCC3)cc2)cc1Br	5	10	13	1	-1	/	/
CCCCOC(=O)/C=C\C(=O)OCCCC	-6	-11	5	7	-2	/	/
COc1ccccc1CNC(=O)CN1CCN(c2ccc(C(C)=O)cc2)CC1	-19	54*	2	6	0	118	i
CCC(=O)Nc1sc(Cc2ccccc2)c(C)c1C(N)=O	22	-3	3	4	-3	/	/
Cc1ccc(OCc2nnc(SCc3nc4ccccc4[nH]3)n2Cc2ccco2)cc1	26	104*	0	1	1	20*	i
CN(C(=O)c1ccc(NC(=O)C2CCCN(C(=O)OC(C)(C)C)C2)cc1)C1CC1 (centres undefined)	-19	0	2	1	-1	/	/
COCC(C)NC(=O)c1cccc(Cl)c1 (centres undefined)	7	3	5	5	-2	/	/
CCOC(=O)c1ccc(-c2c(-c3ccccc3OC)oc3ccccc23)cc1F	15	0	2	-6	0	/	/
COc1ccc(Cl)cc1NS(=O)(=O)N1CCOCC1	-4	50*	7	-2	-1	119	i
CSCCC(NS(=O)(=O)c1ccc2c(c1)OCCO2)C(=O)N(C)Cc1ccccc1F (centres undefined)	7	17	22	-8	0	/	/
O=C(NCCNC(=O)c1cc(Cl)ccc1Cl)c1ccco1	14	-6	6	-5	-1	/	/
CCC(C)(C)NC(=O)C(c1ccc(OC)cc1)N(Cc1ccccc1)C(=O)CCC(=O)Nc1cc(C)on1 (centres undefined)	-5	62*	3	0	3	109	i
COc1cccc(-c2nnc(SCC(=O)NC3CCS(=O)(=O)C3)n2C)c1 (centres undefined)	2	-4	6	-13	-2	/	/
CN(C)S(=O)(=O)Oc1ccsc1C(=O)Nc1ccc(Cl)c(Cl)c1	29	-4	17	4	0	/	/

Assay outcomes as filed in PubChem.
